Broadly, the inhibition is how much of the control response was suppressed. As usually defined, the IC50 is the concentration at which inhibition is half-maximal. The low end stands for greater potency, the high end for weaker potency.

Results on 2 compounds are retold here after ChEMBL document CHEMBL4052609, “(+)-Strebloside-Induced Cytotoxicity in Ovarian Cancer Cells Is Mediated through Cardiac Glycoside Signaling Networks” (J Nat Prod, 2017).

For experiment [1], the species on record is Homo sapiens. Description: Inhibition of sodium potassium ATPase in human OVSAHO cells assessed as downregulation of p53 protein expression at 100 nM after 72 hrs by Western blot analysis. Type of experiment: cell-based. Background: A western blot detects proteins with antibodies after separation by electrophoresis.
Experiment [2] is described as follows: Antiproliferative activity against CD-1 mouse MOE cells derived from 8 to 25 passages after 72 hrs. Type of experiment: cell-based. The following applies: CD-1, MOE. A digest of the protocol:
(§1)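 MOE cells from pooled oviducts of 8-week-old female CD1 mice in supplemented α-MEM with EGF, insulin, transferrin, selenite, β-estradiol; scrambled and PTEN shRNA/KRAS G12V clones kept under puromycin (plus hygromycin for the mutant). Log-phase cells seeded 5,000/well, overnight, DMSO-dissolved compound added, 72 h; viable cells read by MTS-type absorbance; IC50 in nM relative to DMSO control.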

The nature of experiment [3]: Antiproliferative activity against CD-1 mouse MOE cells derived from 85 to 120 passages after 72 hrs. It counts as functional, cell-based. As to conditions: CD-1, MOE. A digest of the protocol:
as §1

For experiment [4], the species on record is Homo sapiens. Description: Inhibition of sodium potassium ATPase in human OVCAR3 cells assessed as upregulation of p21 protein expression at 100 nM by Western blot analysis. It counts as cell-based. A digest of the protocol: (§2)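 Treated cells washed with PBS, lysed in RIPA on ice 15 min, cleared 14,000 g at 4 °C; 25 µg protein by BCA run on SDS-PAGE, PVDF, milk block, primary antibody overnight at 4 °C, HRP anti-rabbit, chemiluminescence; actin loading control; densitometry, n = 3, mean ± SEM.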

The species named for experiment [5] is Homo sapiens. Description: Inhibition of sodium potassium ATPase in human OVSAHO cells assessed as upregulation of p21 protein expression at 100 nM by Western blot analysis. It counts as cell-based. A digest of the protocol: as §2
Experiment [6] can be described thus: Antiproliferative activity against CD-1 mouse MOE cells harboring scrambled RNA after 72 hrs. It counts as cell-based. The following applies: CD-1, MOE. A digest of the protocol: as §1
The nature of experiment [7]: Antiproliferative activity against CD-1 mouse MOE cells harboring PTENshRNA/KRASG12V mutation after 72 hrs. Type of experiment: functional, cell-based. As to conditions: CD-1, MOE. A digest of the protocol:
as §1

Experiment [8] concerns OVCAR-3. Description: Cell cycle arrest in human OVCAR3 cells assessed as accumulation at G2/M phase at 100 nM after 72 hrs by propidium iodide staining-based flow cytometry method. It counts as functional. A digest of the protocol:
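Cells in 6-well plates treated 72 h, trypsinized, fixed in 70% ethanol, PBS-washed, stained in PBS with 1 mg/mL RNase and 50 µg/mL propidium iodide for 30 min in the dark at room temperature; DNA content by flow cytometry, phase distribution compared with vehicle.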

Experiment [9] relates to OVCAR-3. Description: Induction of apoptosis in human OVCAR3 cells assessed as upregulation of cleaved caspase 3 expression at 100 nM by Western blot analysis. It counts as functional, cell-based. A digest of the protocol: as §2
Experiment [10] has as its system OVCAR-3. The experiment is described as follows: Induction of apoptosis in human OVCAR3 cells assessed as upregulation of cleaved PARP expression at 100 nM by Western blot analysis. Type of experiment: functional, cell-based. A digest of the protocol:
as §2

The subject of experiment [11] is OVCAR-3. Description: Induction of apoptosis in human OVCAR3 cells assessed as decrease in Mcl-1 levels at 100 nM by Western blot analysis. Type of experiment: functional, cell-based. A digest of the protocol: as §2
The test system of experiment [12] is OVCAR-3. The experiment is described as follows: Induction of apoptosis in human OVCAR3 cells assessed as decrease in Bcl-xL levels at 100 nM by Western blot analysis. It counts as functional, cell-based. A digest of the protocol: as §2
A further experiment has as its system OVSAHO. The experiment is described as follows: Induction of apoptosis in human OVSAHO cells assessed as upregulation of cleaved PARP expression at 100 nM after 72 hrs by Western blot analysis. Type of experiment: functional, cell-based. A digest of the protocol: as §2
Experiment [13] is filed under the species Homo sapiens. The experiment is described as follows: Inhibition of sodium potassium ATPase in human OVCAR3 cells assessed as downregulation of p53 protein expression at 100 nM after 72 hrs by Western blot analysis. It counts as cell-based. A digest of the protocol:
as §2

For experiment [14], the species on record is Homo sapiens. Description: Inhibition of sodium potassium ATPase in human OVSAHO cells assessed as increase in ERK phosphorylation levels at 100 nM after 120 mins by Western blot analysis. It counts as cell-based. A digest of the protocol: (§3)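 Cells exposed to 100 nM for indicated times; RIPA lysates, 25 µg protein on SDS-PAGE/PVDF probed for phospho-ERK and total ERK (1:500 each), HRP secondary, chemiluminescent detection.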

Experiment [15] is filed under the species Homo sapiens. Description: Inhibition of sodium potassium ATPase in human OVCAR3 cells assessed as increase in ERK phosphorylation levels at 100 nM after 120 mins by Western blot analysis. It counts as cell-based. A digest of the protocol: as §3
The species named for experiment [16] is Homo sapiens. The experiment is described as follows: Inhibition of sodium potassium ATPase in human OVCAR3 cells assessed as reduction in TNFalpha-induced NFkappaB activation at 100 nM after 4 hrs by luciferase reporter gene assay relative to control. Type of experiment: cell-based. A digest of the protocol:
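OVCAR3 plated 25,000/well, overnight, transfected 24 h with 0.05 µg/well NF-κB-element luciferase reporter in serum medium; then 10 ng/mL TNFα plus 100 nM compound for 4 h; luciferase luminescence, fold change versus untreated, ANOVA.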
Background: Reporter assays use an easily measured gene product as a stand-in for the process of interest.

For experiment [17], the species on record is Homo sapiens. Description: Inhibition of sodium potassium ATPase in human OVCA432 cells assessed as downregulation of p53 protein expression at 100 nM after 72 hrs by Western blot analysis. It counts as cell-based. A digest of the protocol: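 Cells exposed to 100 nM for 72 h; RIPA lysates, 25 µg protein on SDS-PAGE/PVDF, anti-p53 (1:500) overnight at 4 °C, HRP secondary, chemiluminescence, actin control; densitometry.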

A further experiment deals with OVCAR-4. Description: Antiproliferative activity against human OVCAR4 cells after 72 hrs by CellTiter 96 aqueous one solution assay. The following applies: OVCAR-4, 72 h. It counts as functional, cell-based. A digest of the protocol: (§4)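 Log-phase cells harvested by trypsin with two PBS washes, seeded 5,000/well, incubated overnight. Serial dilutions of compound from DMSO stock added, 72 h exposure. Viability read by absorbance. IC50 (nM) calculated relative to DMSO solvent control.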

A further experiment has as its system OVCAR-5. The experiment is described as follows: Antiproliferative activity against human OVCAR5 cells after 72 hrs by CellTiter 96 aqueous one solution assay. Type of experiment: functional, cell-based. The following applies: OVCAR-5, 72 h. A digest of the protocol:
as §4

A further experiment deals with KURAMOCHI
The experiment is described as follows: Antiproliferative activity against human Kuramochi cells after 72 hrs by CellTiter 96 aqueous one solution assay. It counts as functional, cell-based. A digest of the protocol:
as §4

Experiment [18] in a line: Antiproliferative activity against human IOSE-80 cells after 72 hrs by CellTiter 96 aqueous one solution assay. It counts as cell-based. The following applies: IOSE80, 72 h. A digest of the protocol: as §4
A further experiment concerns OVCAR-8. The experiment is described as follows: Antiproliferative activity against human OVCAR8 cells after 72 hrs by CellTiter 96 aqueous one solution assay. Type of experiment: functional, cell-based. As to conditions: OVCAR-8, 72 h. A digest of the protocol: (§5)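 Log-phase cells harvested by trypsin with two PBS washes, seeded 5,000/well, incubated overnight. Serial dilutions of compound from DMSO stock added, 72 h exposure. Viability read by absorbance. IC50 (nM) calculated relative to DMSO solvent control. Cultures at 37 °C, 5% CO2 in their own media (RPMI, MEM, DMEM, or Medium 199/MCDB for IOSE-80).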

The subject of another experiment is MDA-MB-435. Description: Antiproliferative activity against human MDA-MB-435 cells after 72 hrs by CellTiter 96 aqueous one solution assay. It counts as functional, cell-based. As to conditions: MDA-MB-435, 72 h. A digest of the protocol: as §4
The next experiment deals with MDA-MB-231. The experiment is described as follows: Antiproliferative activity against human MDA-MB-231 cells after 72 hrs by CellTiter 96 aqueous one solution assay. It counts as functional, cell-based. The following applies: MDA-MB-231, 72 h. A digest of the protocol:
as §4

The subject of the next experiment is HT-29. Description: Antiproliferative activity against human HT-29 cells after 72 hrs by CellTiter 96 aqueous one solution assay. Type of experiment: functional, cell-based. As to conditions: HT-29, 72 h. A digest of the protocol:
as §4

Experiment [19] has as its system OVCAR-3. Description: Antiproliferative activity against human OVCAR3 cells after 72 hrs by CellTiter 96 aqueous one solution assay. Type of experiment: functional, cell-based. The following applies: OVCAR-3, 72 h. A digest of the protocol:
as §5

Experiment [20] in a line: Antiproliferative activity against human OVSAHO cells after 72 hrs by CellTiter 96 aqueous one solution assay. It counts as functional, cell-based. A digest of the protocol:
as §4

Active and inactive are the calls of the source. No cut-off for these calls is given here. A value given as a limit tells only on which side of the number the result lay.

In the case of `CO[C@H]1[C@H](O[C@H]2CC[C@]3(C=O)[C@H]4CC[C@]5(C)[C@@H](C6=CC(=O)OC6)CC[C@]5(O)[C@@H]4CC[C@]3(O)C2)O[C@H](C)[C@H](O)[C@@H]1OC` [STREBLOSIDE], the inhibition entry in the experiment filed under Homo sapiens [1], in the experiment filed under Homo sapiens [4], in the experiment listed under Homo sapiens [5], in the experiment filed under Homo sapiens [13], in the experiment filed under Homo sapiens [14] and in the experiment listed under Homo sapiens [15] was “Active” throughout. Moreover, the inhibition entry in the experiment listed under Homo sapiens [17] was “Active”. Further, the IC50 in [2], in experiment [3], in [6] and in experiment [7] was above 50 µM throughout. Besides, the outcome in the experiment on OVCAR-3 [8], in the experiment with OVCAR-3 [9], in the experiment on OVCAR-3 [10], in the experiment on OVCAR-3 [11], in the experiment with OVCAR-3 [12] and with OVSAHO was Active. The inhibition in the experiment filed under Homo sapiens [16] came out at 29%.
In the case of `C[C@H]1O[C@@H](O[C@H]2[C@@H](O)C[C@H](O[C@H]3[C@@H](O)C[C@H](O[C@H]4CC[C@@]5(C)[C@H](CC[C@@H]6[C@@H]5CC[C@]5(C)[C@@H](C7=CC(=O)OC7)CC[C@]65O)C4)O[C@@H]3C)O[C@@H]2C)C[C@H](O)[C@@H]1O` [DIGITOXIN], the inhibition entry in the experiment filed under Homo sapiens [1], in the experiment filed under Homo sapiens [4], in the experiment listed under Homo sapiens [5], in the experiment listed under Homo sapiens [13], in the experiment filed under Homo sapiens [14] and in the experiment listed under Homo sapiens [15] was “Active” in each case. For the same compound, the inhibition entry in the experiment listed under Homo sapiens [17] is “Active”. Also, the IC50 in the experiment with OVCAR-4 is 426 nM; in the experiment on OVCAR-5, 321 nM; with KURAMOCHI it was 5.91 µM; in [18], 48.4 nM; in the experiment on OVCAR-8 it was 71.5 nM; in experiment [2] it was above 50 µM. Also, the half-maximal inhibitory concentration (IC50) is above 50 µM in [3]; 43.3 nM in the experiment with MDA-MB-435; 482 nM in the experiment with MDA-MB-231; 67.6 nM in the experiment on HT-29; 117 nM in the experiment on OVCAR-3 [19]; 250 nM in [20]. Further, the IC50 in [6] and in [7] was above 50 µM throughout. Further, the result in the experiment with OVCAR-3 [8], in the experiment with OVCAR-3 [9], with OVCAR-3 [10], in the experiment on OVCAR-3 [11], in the experiment with OVCAR-3 [12] and in the experiment with OVSAHO was Active. Further, in the experiment listed under Homo sapiens [16], the inhibition turned out to be 50%.
